Measured values as given in ChEMBL document CHEMBL1148485, “Synthesis and biological evaluation of new selective cytotoxic cyclolignans derived from podophyllotoxin” (J Med Chem, 2004).
pIC50: −log10 of the molar value.

Legend:
[1] = tested on: A549; assay: In vitro cytotoxicity against A-549 (human lung carcinoma) cell line.; format: functional, cell-based
[2] = tested on: HT-29; assay: In vitro cytotoxicity against HT-29 (human colon carcinoma) cell line.; format: functional, cell-based
[3] = tested on: SK-MEL-28; assay: Tested in vitro for antineoplastic activity against MEL-28 (human melanoma) tumor cell line; format: functional, cell-based
How it was run: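 MEL-28 cells seeded at 2 × 10^4 cells/well in MEM–10% FCS containing graded compound concentrations. Incubated 4 days at 37 °C, 10% CO2, 98% humidity. Stained with crystal violet and inhibition judged against untreated controls, which were kept in exponential growth. Mean of duplicate wells.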

[4] = Selectivity index is the ratio of IC50 of P-388 cell line to that of HT-29; format: functional
[5] = tested on: P388; assay: Tested in vitro for antineoplastic activity against P-388 (lymphoid neoplasm from DBA/2 mouse) tumor cell line; format: functional, cell-based
How it was run: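 P-388 cells seeded at 1 × 10^4 cells/well in MEM–10% FCS containing graded compound concentrations. Incubated 4 days at 37 °C, 10% CO2, 98% humidity. Inhibition scored by inverted microscopy against untreated controls, which were kept in exponential growth. Mean of duplicate wells.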

| Compound | pIC50 ([1]; Homo sapiens, A549) | pIC50 ([2]; Homo sapiens, HT-29) | pIC50 [3] | Selectivity index [4] | pIC50 [5] | pIC50 ([1]; a549) | pIC50 ([2]; ht-29) |
| --- | --- | --- | --- | --- | --- | --- | --- |
| COC(=O)[C@@H]1C(/C=N/c2ccccc2O)=Cc2cc3c(cc2C1c1cc(OC)c(OC)c(OC)c1)OCO3 (stereo partly specified) | < 5.01 | 6.01 | < 5.01 | – | – | – | – |
| COC(=O)[C@@H]1C(/C=N/c2cncnc2N)=Cc2cc3c(cc2C1c1cc(OC)c(OC)c(OC)c1)OCO3 (stereo partly specified) | 7.64 | 7.64 | 6.00 | 83 | 5.72 | – | – |
| CC/N=C/C1=Cc2c(cc3c(c2OC)OCO3)C(c2cc(OC)c(OC)c(OC)c2)[C@@H]1C(=O)OC (stereo partly specified) | < 5.00 | 7.00 | 6.00 | – | – | – | – |
| COC(=O)[C@@H]1C(C=O)=Cc2c(cc3c(c2OC)OCO3)[C@H]1c1cc(OC)c(OC)c(OC)c1 | 6.66 | 7.70 | – | 55 | 5.96 | – | – |
| CCCCCC/N=C/C1=Cc2cc3c(cc2C(c2cc(OC)c(OC)c(OC)c2)[C@@H]1C(=O)OC)OCO3 (stereo partly specified) | 6.70 | 7.70 | 6.31 | 100 | 5.70 | – | – |
| COC(=O)[C@@H]1C(/C=N/C2CCCCC2)=Cc2cc3c(cc2C1c1cc(OC)c(OC)c(OC)c1)OCO3 (stereo partly specified) | 6.60 | 7.60 | 6.31 | 80 | 5.70 | – | – |
| COC(=O)[C@@H]1C(/C=N/c2cc(C)c(C)cc2N)=Cc2cc3c(cc2C1c1cc(OC)c(OC)c(OC)c1)OCO3 (stereo partly specified) | 6.05 | 6.70 | 6.05 | 4.5 | 6.05 | – | – |
| COC(=O)[C@@H]1C(/C=N/c2ccccc2)=Cc2cc3c(cc2C1c1cc(OC)c(OC)c(OC)c1)OCO3 (stereo partly specified) | 7.70 | 7.70 | 5.92 | 25 | 6.30 | – | – |
| CCC/N=C/C1=Cc2cc3c(cc2C(c2cc(OC)c(OC)c(OC)c2)[C@@H]1C(=O)OC)OCO3 (stereo partly specified) | 6.96 | 8.00 | – | 110 | 5.96 | – | – |
| COC(=O)[C@@H]1C(/C=N/c2nccs2)=Cc2cc3c(cc2C1c1cc(OC)c(OC)c(OC)c1)OCO3 (stereo partly specified) | 6.60 | 7.60 | 6.60 | 8 | 6.70 | – | – |
| COC(=O)[C@@H]1C(/C=N/CCO)=Cc2cc3c(cc2C1c1cc(OC)c(OC)c(OC)c1)OCO3 (stereo partly specified) | 6.96 | 7.68 | 6.68 | 10 | 6.68 | – | – |
| COC(=O)[C@@H]1C(/C=N/c2cc(OC)c(OC)c(OC)c2)=Cc2cc3c(cc2C1c1cc(OC)c(OC)c(OC)c1)OCO3 (stereo partly specified) | 6.68 | 7.68 | 6.38 | 40 | 6.07 | – | – |
| CC/N=C/C1=Cc2cc3c(cc2[C@@H](c2cc(OC)c(OC)c(OC)c2)[C@@H]1C(=O)OC)OCO3 (stereo in doubt; 5) | – | – | 7.66 | 500 | 5.96 | 7.66 | 8.66 |
| CC/N=C/C1=Cc2cc3c(cc2[C@@H](c2cc(OC)c(OC)c(OC)c2)[C@@H]1C(=O)OC)OCO3 (stereo in doubt; 11) | – | – | – | – | – | 6.96 | 7.47 |
